Columns and labels:
[1] = Cmax in mouse brain at 50 mg/kg, po administered as single dose via gavage by liquid chromatography/tandem mass spectrometric analysis; format: ADME, organism-based; parameters: dose 50 mg/kg, route oral
In short: (§1)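 Time course after a single 50 mg/kg oral dose in 5% DMSO/7% Tween 80/3% EtOH in 0.9% saline. Mice are sacrificed in groups of three at 1, 4, 8 and 24 h. Plasma is separated by centrifugation and brain homogenized in acetonitrile, both measured by LC-MS/MS. Brain values are corrected for 3% v/w blood. Lower limit of quantitation 0.010 μM. Values are means ± SEM.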

[2] = system: Trypanosoma brucei brucei; experiment: Antitrypanosomal activity against Trypanosoma brucei brucei BF427 assessed as growth inhibition measured after 48 hrs by Alamar blue assay; format: functional; settings: BF427, 48 h
In short: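 Bloodstream-form parasites in HMI-9 medium are exposed to serial compound dilutions in triplicate. Viability is read with Alamar Blue at 48 h. EC50 and EC90 come from nonlinear regression. Pentamidine isethionate is the control.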

[3] = Drug level in mouse plasma at 50 mg/kg, po administered as single dose via gavage measured at 8 hrs post dose by liquid chromatography/tandem mass spectrometric analysis; format: ADME, organism-based
In short: (§2)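 Single 50 mg/kg oral dose in DMSO (5%), Tween 80 (7%), EtOH (3%) in 0.9% saline; groups of three mice killed at 1, 4, 8 and 24 h. Plasma separated by brief centrifugation; brain homogenised in acetonitrile; both assayed by LC-MS/MS, brain values corrected for 3% v/w blood content. Mean ± SEM of 3 mice; plasma LLQ 0.010 μM.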

[4] = Drug level in Swiss-Webster mouse plasma infected with Trypanosoma brucei rhodesiense STIB900 at 50 mg/kg, po bid administered via gavage for 4 days starting from 2 days post infection measured at 1 hr post last dose; format: ADME, organism-based
In short: (§3)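 Female Swiss-Webster mice (ND4 outbred, 6−8 weeks), groups of five, infected day 0 with 1 × 10^4 T. b. rhodesiense STIB900; 50 mg/kg oral gavage every 12 h days 2−5 (eight doses) in 200 μL DMSO 5%, Tween 80 7%, EtOH 3% in 0.9% saline. Tail blood from 3 mice before dose 7, then 1 and 6 h post-dose, spotted on cards, LC-MS/MS.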

[5] = AUC (0 to infinity) in mouse at 50 mg/kg, po administered as single dose via gavage as 60% phosal 53 MCT/30% PEG400/10% EtOH formulation by liquid chromatography/tandem mass spectrometric analysis; format: ADME, organism-based; parameters: dose 50 mg/kg, time infinity, route oral; settings: in vivo
In short: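 Single oral gavage dose of 50 mg/kg to groups of three mice, vehicle as in the line. Tail blood of 40 μL is taken into heparinized capillaries at time points out to as much as 32 h. It is spotted on dried-blood cards and quantified by LC-MS/MS. Values are means ± SEM of three mice.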

[6] = Stability in human liver microsomes assessed as compound remaining at 1.5 uM in presence of NADPH measured after 60 mins by liquid chromatography/tandem mass spectrometric analysis; format: ADME, microsome; settings: read-out: Stability
In short: (§4)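 Pooled liver microsomes (0.5 mg/mL) are preincubated 5 min at 37 °C in 0.16 M KH2PO4 with 1 mM NADPH, then test compound is added at 1.5 μM. Aliquots are quenched with 4 volumes of acetonitrile at 0, 5, 10, 15, 30 and 60 min and analyzed by LC-MS/MS. Percent remaining at 5 or 60 min is given when t1/2 is outside the 5–60 min range. Controls: testosterone, dextromethorphan.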

[7] = Drug level in Swiss-Webster mouse plasma infected with Trypanosoma brucei rhodesiense STIB900 at 50 mg/kg, po bid administered via gavage for 4 days starting from 2 days post infection measured at 6 hrs post last dose; format: ADME, organism-based; in short: as §3
[8] = Selectivity index, ratio of EC50 for human CRL8155 cells to EC50 for Trypanosoma brucei brucei BF427; format: toxicity; settings: read-out: Ratio EC50
[9] = AUC (0 to infinity) in mouse plasma at 50 mg/kg, po administered as single dose via gavage by liquid chromatography/tandem mass spectrometric analysis; format: ADME, organism-based; parameters: dose 50 mg/kg, time infinity, route oral; in short: as §1
Plasma [10] = experiment: Drug level in Swiss-Webster mouse plasma infected with Trypanosoma brucei brucei TREU667 at 50 mg/kg, po bid administered via gavage for 10 days starting from 21 days post infection measured on day 7 prior to dose 15; format: ADME, organism-based; settings: in vivo
In short: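 Groups of five mice given 1 × 10^4 T. b. brucei TREU667 on day 0; from day 21, 50 mg/kg oral gavage every 12 h for 10 d (20 doses) in 200 μL Phosal 53 MCT (60%), PEG400 (30%), EtOH (10%). Tail blood drawn from 3 mice before dose 15 and 1 and 6 h after it, spotted on cards, LC-MS/MS.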

[11] = Cytotoxicity against human CRL8155 cells assessed as growth inhibition after 48 hrs by Alamar blue assay; format: cell-based; settings: Homo sapiens, CRL8155, 48 h
In short: (§5)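 CRL-8155 lymphoblasts or HepG2 hepatocellular carcinoma cells are exposed 48 h to serial compound dilutions in quadruplicate. Growth is read with Alamar Blue, and 50% and 90% inhibitory concentrations come from nonlinear regression. Quinacrine is the control.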

[12] = AUC (0 to infinity) in mouse brain at 50 mg/kg, po administered as single dose via gavage by liquid chromatography/tandem mass spectrometric analysis; format: ADME, organism-based; parameters: dose 50 mg/kg, time infinity, route oral; in short: as §1
[13] = Drug level in mouse plasma at 5 mg/kg, ip administered as single dose measured at 1 hr post dose by liquid chromatography/tandem mass spectrometric analysis; format: ADME, organism-based
In short: (§6)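 Single ip dose of 5 mg/kg in 5% DMSO/7% Tween 80/3% EtOH in 0.9% saline, three mice per compound (six for one compound). At 1 h, plasma is separated by centrifugation and brain homogenized in acetonitrile. Both are quantified by LC-MS/MS, with brain corrected for 3% v/w blood. Brain/plasma ratio is reported as mean ± SEM.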

[14] = Selectivity index, ratio of EC50 for human HepG2 cells to EC50 for Trypanosoma brucei brucei BF427; format: toxicity; settings: read-out: Ratio EC50
[15] = Stability in mouse liver microsomes assessed as compound remaining at 1.5 uM in presence of NADPH measured after 60 mins by liquid chromatography/tandem mass spectrometric analysis; format: ADME, microsome; settings: read-out: Stability; in short: as §4
[16] = Drug level in Swiss-Webster mouse plasma infected with Trypanosoma brucei brucei TREU667 at 50 mg/kg, po bid administered via gavage for 10 days starting from 21 days post infection measured at 6 hrs post last dose; format: ADME, organism-based
[17] = Drug level in mouse brain at 50 mg/kg, po administered as single dose via gavage measured at 1 hr post dose by liquid chromatography/tandem mass spectrometric analysis; format: ADME, organism-based; settings: read-out: Drug uptake; in short: as §2
HepG2 = experiment: Cytotoxicity against human HepG2 cells assessed as growth inhibition after 48 hrs by Alamar blue assay; format: cell-based; settings: Homo sapiens, HepG2, 48 h; in short: as §5
[18] = Drug level in mouse brain at 5 mg/kg, ip administered as single dose measured at 1 hr post dose by liquid chromatography/tandem mass spectrometric analysis; format: ADME, organism-based; settings: read-out: Drug uptake; in short: as §6
Plasma [19] = experiment: Drug level in Swiss-Webster mouse plasma infected with Trypanosoma brucei rhodesiense STIB900 at 50 mg/kg, po bid administered via gavage for 4 days starting from 2 days post infection measured on day 3 prior to dose 7; format: ADME, organism-based; settings: in vivo; in short: as §3
[20] = Drug level in mouse plasma at 50 mg/kg, po administered as single dose via gavage measured at 1 hr post dose by liquid chromatography/tandem mass spectrometric analysis; format: ADME, organism-based; in short: as §2
[21] = Drug level in mouse brain at 50 mg/kg, po administered as single dose via gavage measured at 4 hrs post dose by liquid chromatography/tandem mass spectrometric analysis; format: ADME, organism-based; settings: read-out: Drug uptake; in short: as §2

O=C(Nc1ccc2sc(-c3ccc(F)c(F)c3)nc2c1)N1CC[C@H](F)C1
Cmax [1]: 54.8 µM | EC50 [2]: 34.8 nM | EC90 [2]: 54.8 nM | concentration at 8 h [3]: 8.97 µM | concentration at 1 h [4]: 18.6 µM | AUC(0-inf) [5]: 245 µM·h | remaining at 1 h, 1.5 µM [6]: 53% | concentration at 6 h [7]: 15 µM | selectivity ratio [8]: > 1440 | AUC(0-inf) [9]: 180 µM·h | concentration (Plasma [10]): 15.8 µM | EC50 [11]: > 50000 nM | AUC(0-inf) [12]: 719 µM·h | concentration at 1 h [13]: 2.27 µM | selectivity ratio [14]: > 1440 | remaining at 1 h, 1.5 µM [15]: 73% | concentration at 6 h [16]: 26.7 µM | concentration at 1 h [17]: 38.2 µM | EC50 (HepG2): > 50000 nM | concentration at 1 h [18]: 9.07 µM | concentration (Plasma [19]): 9.1 µM | concentration at 1 h [20]: 27.1 µM | concentration at 4 h [21]: 45.2 µM

Source: ChEMBL document CHEMBL3992510, “Urea Derivatives of 2-Aryl-benzothiazol-5-amines: A New Class of Potential Drugs for Human African Trypanosomiasis” (J Med Chem, 2017)
